# Assay results taken from ChEMBL document CHEMBL3352156, “Endoplasmic reticulum stress suppressive compounds from the edible mushroom Mycoleptodonoides aitchisonii” (J Nat Prod, 2014).
# Calls of active or inactive are those of the source. The rule behind the calls is not given here.
# Columns and labels:
# N2a [1] = experiment: Protection against tunicamycin-induced ER-stress-dependent mouse Neuro2a cell death assessed as cell viability after 24 hrs by MTT assay; format: functional, cell-based
# How it was run: (§1)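 Neuro2a cells in D-MEM with 10% FBS, seeded at 2000 cells/well and grown 24 h. Pretreated 6 h with graded compound levels in serum-free D-MEM, then stressor added to final 0.5 μg/mL tunicamycin or 10 nM thapsigargin for 24 h. MTT 0.25 mg/mL for 2 h, stopped with SDS/DMF, A570. Viability as percent of untreated cells; TG mean ± SE, n = 10−12; Tukey–Kramer tests.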
# N2a [2] = experiment: Protection against thapsigargin-induced ER-stress-dependent mouse Neuro2a cell death assessed as cell viability at > 50 uM after 24 hrs by MTT assay; format: functional, cell-based; how it was run: as §1
Compound,Activity (N2a [1]),Activity (N2a [2])
CC(=O)[C@@H]1COC(=O)[C@H]1C,inactive,Active
OCC[C@H](O)CCc1ccccc1,inactive,Active
CC1=C(C)C(C)(O)OC1=O (stereo unspecified),inactive,Active
CC1=C(CO)C(C)(O)OC1=O (stereo unspecified),inactive,Active
CC1=C(C(C)O)C(O)OC1=O (stereo unspecified),inactive,Active
CC(=O)[C@@H]1COC(=O)[C@@H]1C,inactive,inactive
C[C@@H](O)[C@H]1COC(=O)[C@@H]1C,inactive,Active
OCC[C@H](O)[C@H](O)Cc1ccccc1,inactive,Active
